Measurements taken from ChEMBL document CHEMBL1135651 (J Med Chem, 2002).
pIC50: −log10 of the molar value. Calls of active or inactive are those of the source. The calls are words filed in the database; no cut-off is given here.

How the values were obtained:
[1] = target: T1, Prostaglandin G/H synthase 1 (Homo sapiens, UniProt P23219); test: The inhibitory activity against Prostaglandin G/H synthase 1 measured as TXB2 production after blood coagulation using human Whole blood assay: NI means no inhibition
Outline: (§1)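 Human whole blood; COX-1 activity read as TXB2 produced during blood coagulation. Each drug run in triplicate over 100 to 0.01 μM. IC50 calculated from the concentration series. No inhibition at 100 μM recorded as ni.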

[2] = target: T2, Prostaglandin G/H synthase 2 (Homo sapiens) (UniProt P35354); test: The inhibitory activity against cyclooxygenase Prostaglandin G/H synthase 2 (COX-2) measured as PGE-2 production after stimulation by lipopolysaccharide (LPS) using human Whole blood assay:NI means no inhibition
T2 sequence (whole entry): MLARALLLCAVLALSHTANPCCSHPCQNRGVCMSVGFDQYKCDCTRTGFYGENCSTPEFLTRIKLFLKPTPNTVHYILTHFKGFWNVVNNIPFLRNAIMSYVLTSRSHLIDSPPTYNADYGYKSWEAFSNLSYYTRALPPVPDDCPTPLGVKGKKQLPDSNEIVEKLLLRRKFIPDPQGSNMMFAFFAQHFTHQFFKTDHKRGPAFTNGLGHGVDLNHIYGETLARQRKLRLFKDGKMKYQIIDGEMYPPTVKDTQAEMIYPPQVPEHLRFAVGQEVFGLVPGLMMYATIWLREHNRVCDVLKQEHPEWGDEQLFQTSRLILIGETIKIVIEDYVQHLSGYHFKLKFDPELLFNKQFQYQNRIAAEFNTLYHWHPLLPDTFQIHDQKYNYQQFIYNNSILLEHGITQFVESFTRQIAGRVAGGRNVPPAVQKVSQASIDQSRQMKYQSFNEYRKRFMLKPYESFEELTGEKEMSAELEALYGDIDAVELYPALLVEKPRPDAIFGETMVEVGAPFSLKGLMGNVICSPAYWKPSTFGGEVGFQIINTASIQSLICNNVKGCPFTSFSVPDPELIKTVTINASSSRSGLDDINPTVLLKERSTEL

[3] = target: T1, Prostaglandin G/H synthase 1; test: The inhibitory activity against cyclooxygenase Prostaglandin G/H synthase 1 measured as TXB2 production after blood coagulation using human Whole blood assay: NI means no inhibition; outline: as §1
Rattus norvegicus [4] = test: The percentage growth of paw after injection of carrageneen at a dose of 10 mg/kg dose; assay type: functional
Outline: (§2)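 Wistar rats (250 g) given drug intraperitoneally, 10 or 30 mg/kg, from a 10 mg/mL DMSO solution. After 1 h, 0.1 mL 1% lambda carrageenan was injected into the right hind paw plantar region. At 3 h, rats were euthanized with nembutal (100 mg/kg) and paws cut at the ankle. Swelling was taken as % weight increase over the control paw. Mean ± SD, n = 6.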

Rattus norvegicus [5] = test: The percentage growth of paw after injection of carrageneen at a dose of 30 mg/kg dose; assay type: functional; outline: as §2
[6] = target: T1, Prostaglandin G/H synthase 1; test: The inhibitory activity against Prostaglandin G/H synthase 1 measured as TXB2 production after blood coagulation using human Whole blood assay
Rattus norvegicus [7] = test: The percentage growth of paw after injection of carrageneen at a dose of 30 mg/kg dose; Toxic; assay type: functional, organism-based; parameters: dose 30 mg/kg; outline: as §2
[8] = target: T3, Prostaglandin G/H synthase 2 (Homo sapiens, UniProt P35354); test: The inhibitory activity against cyclooxygenase Prostaglandin G/H synthase 2 (COX-2) measured as PGE-2 production after stimulation by lipopolysaccharide (LPS) using human Whole blood assay
T3 sequence (P35354 whole entry): T2 sequence (whole entry)

T1 sequence (P23219 whole entry): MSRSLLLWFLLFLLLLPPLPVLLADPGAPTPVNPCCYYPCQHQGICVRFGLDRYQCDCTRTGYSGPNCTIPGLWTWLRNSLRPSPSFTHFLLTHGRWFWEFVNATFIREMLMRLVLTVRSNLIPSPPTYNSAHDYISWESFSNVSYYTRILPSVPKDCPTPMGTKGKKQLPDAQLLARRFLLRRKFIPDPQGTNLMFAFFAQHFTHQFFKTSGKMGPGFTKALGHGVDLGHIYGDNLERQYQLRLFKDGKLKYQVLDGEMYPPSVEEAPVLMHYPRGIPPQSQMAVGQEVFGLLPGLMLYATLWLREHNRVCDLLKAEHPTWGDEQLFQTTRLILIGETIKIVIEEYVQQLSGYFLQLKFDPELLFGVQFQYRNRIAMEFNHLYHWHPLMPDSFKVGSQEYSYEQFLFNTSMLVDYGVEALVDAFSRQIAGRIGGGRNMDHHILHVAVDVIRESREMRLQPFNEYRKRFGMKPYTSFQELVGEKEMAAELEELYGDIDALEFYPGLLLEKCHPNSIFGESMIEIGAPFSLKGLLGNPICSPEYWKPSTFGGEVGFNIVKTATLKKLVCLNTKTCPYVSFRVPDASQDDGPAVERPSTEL

Row | Compound | Growth (Rattus norvegicus [4]) [%] | Growth (Rattus norvegicus [5]) [%] | also measured
1 | CS(=O)(=O)Nc1cccnc1Oc1ccccc1 |  |  | inhibition [1]: inactive; inhibition [2]: inactive
2 | CN(c1ccc([N+](=O)[O-])cc1Oc1ccccc1)S(C)(=O)=O | 84.6 | 65.6 | NI [3]: inactive
3 | CS(=O)(=O)Nc1ccc([N+](=O)[O-])cc1Oc1ccccc1 [NIMESULIDE] | 58 | 54 | 
4 | O=S(=O)(Nc1ccncc1Oc1ccccc1)C(F)(F)F | 74.7 | 54.1 | 
5 | CS(=O)(=O)Nc1ccncc1Oc1ccccc1 |  |  | pIC50 [6]: 5.31; Growth (Rattus norvegicus [7]): Toxic; pIC50 [8]: 4.43
